Assay results reported in ChEMBL document CHEMBL4350998, “Design, synthesis, and structure-activity relationship studies of l-amino alcohol derivatives as broad-spectrum antifungal agents” (Eur J Med Chem, 2019).
Values after ≈ are worked out from the molar mass of the structure shown.

How the values were obtained:
[1] = tested on: Candida albicans; experiment: Antifungal activity against Candida albicans SC5314; format: functional
[2] = tested on: Candida tropicalis; experiment: Antifungal activity against Candida tropicalis CGMCC 2.3739 assessed as inhibition of visible microbial growth by NCCLS protocol based method; format: functional
How it was run: (§1)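 Compounds dissolved in DMSO and serially diluted into growth medium. MIC was read as the lowest concentration that inhibited visible fungal growth.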

[3] = tested on: Aspergillus fumigatus; experiment: Antifungal activity against Aspergillus fumigatus CGMCC 3.7795 assessed as inhibition of visible microbial growth by NCCLS protocol based method; format: functional; how it was run: as §1
[4] = tested on: Candida albicans; experiment: Antifungal activity against Candida albicans CPCC 400523 assessed as inhibition of visible microbial growth by NCCLS protocol based method; format: functional
[5] = tested on: Cryptococcus neoformans; experiment: Antifungal activity against Cryptococcus neoformans CGMCC 2.3161 assessed as inhibition of visible microbial growth by NCCLS protocol based method; format: functional; how it was run: as §1
[6] = tested on: Candida albicans; experiment: Antifungal activity against Candida albicans ATCC SC5314 assessed as inhibition of visible microbial growth by NCCLS protocol based method; format: functional; how it was run: as §1
[7] = biological target: T1, Lanosterol 14-alpha demethylase (Candida albicans (strain SC5314 / ATCC MYA-2876) (Yeast), UniProt P10613); experiment: Inhibition of CYP51 in Candida albicans ATCC SC5314 assessed as obtusifoliol level at 2 ug/ml incubated for 16 hrs by GC/MS analysis (reference value: 0%); set-up: scale not given: the % may be the effect or the level left; settings: candida albicans sc5314, 16 h
[8] = biological target: T1, Lanosterol 14-alpha demethylase; experiment: Inhibition of CYP51 in Candida albicans ATCC SC5314 assessed as obtusifoliol level at 0.13 ug/ml incubated for 16 hrs by GC/MS analysis (reference value: 0%); set-up: scale not given: the % may be the effect or the level left; settings: candida albicans sc5314, 16 h
[9] = biological target: T1, Lanosterol 14-alpha demethylase; experiment: Inhibition of CYP51 in Candida albicans ATCC SC5314 assessed as lanosterol level at 0.5 ug/ml incubated for 16 hrs by GC/MS analysis (reference value: 0%); set-up: scale not given: the % may be the effect or the level left; settings: candida albicans sc5314, 16 h
[10] = biological target: T1, Lanosterol 14-alpha demethylase; experiment: Inhibition of CYP51 in Candida albicans ATCC SC5314 assessed as eburicol level at 8 ug/ml incubated for 16 hrs by GC/MS analysis (reference value: 0%); set-up: scale not given: the % may be the effect or the level left; settings: candida albicans sc5314, 16 h
[11] = biological target: T1, Lanosterol 14-alpha demethylase; experiment: Inhibition of CYP51 in Candida albicans ATCC SC5314 assessed as eburicol level at 0.13 ug/ml incubated for 16 hrs by GC/MS analysis (reference value: 0%); set-up: scale not given: the % may be the effect or the level left; settings: candida albicans sc5314, 16 h
[12] = biological target: T1, Lanosterol 14-alpha demethylase; experiment: Inhibition of CYP51 in Candida albicans ATCC SC5314 assessed as lanosterol level at 2 ug/ml incubated for 16 hrs by GC/MS analysis (reference value: 0%); set-up: scale not given: the % may be the effect or the level left; settings: candida albicans sc5314, 16 h
[13] = biological target: T1, Lanosterol 14-alpha demethylase; experiment: Inhibition of CYP51 in Candida albicans ATCC SC5314 assessed as ergosterol level at 2 ug/ml incubated for 16 hrs by GC/MS analysis (reference value: 100%); set-up: scale not given: the % may be the effect or the level left; settings: candida albicans sc5314, 16 h
[14] = biological target: T1, Lanosterol 14-alpha demethylase; experiment: Inhibition of CYP51 in Candida albicans ATCC SC5314 assessed as eburicol level at 2 ug/ml incubated for 16 hrs by GC/MS analysis (reference value: 0%); set-up: scale not given: the % may be the effect or the level left; settings: candida albicans sc5314, 16 h
[15] = biological target: T1, Lanosterol 14-alpha demethylase; experiment: Inhibition of CYP51 in Candida albicans ATCC SC5314 assessed as eburicol level at 0.5 ug/ml incubated for 16 hrs by GC/MS analysis (reference value: 0%); set-up: scale not given: the % may be the effect or the level left; settings: candida albicans sc5314, 16 h
[16] = biological target: T1, Lanosterol 14-alpha demethylase; experiment: Inhibition of CYP51 in Candida albicans ATCC SC5314 assessed as change in sterol components incubated for 16 hrs by GC/MS analysis; settings: candida albicans sc5314, 16 h
[17] = biological target: T1, Lanosterol 14-alpha demethylase; experiment: Inhibition of CYP51 in Candida albicans ATCC SC5314 assessed as ergosterol level at 0.13 ug/ml incubated for 16 hrs by GC/MS analysis (reference value: 100%); set-up: scale not given: the % may be the effect or the level left; settings: candida albicans sc5314, 16 h
[18] = biological target: T1, Lanosterol 14-alpha demethylase; experiment: Inhibition of CYP51 in Candida albicans ATCC SC5314 assessed as lanosterol level at 8 ug/ml incubated for 16 hrs by GC/MS analysis (reference value: 0%); set-up: scale not given: the % may be the effect or the level left; settings: candida albicans sc5314, 16 h
[19] = biological target: T1, Lanosterol 14-alpha demethylase; experiment: Inhibition of CYP51 in Candida albicans ATCC SC5314 assessed as obtusifoliol level at 8 ug/ml incubated for 16 hrs by GC/MS analysis (reference value: 0%); set-up: scale not given: the % may be the effect or the level left; settings: candida albicans sc5314, 16 h
[20] = biological target: T1, Lanosterol 14-alpha demethylase; experiment: Inhibition of CYP51 in Candida albicans ATCC SC5314 assessed as obtusifoliol level at 0.5 ug/ml incubated for 16 hrs by GC/MS analysis (reference value: 0%); set-up: scale not given: the % may be the effect or the level left; settings: candida albicans sc5314, 16 h
[21] = biological target: T1, Lanosterol 14-alpha demethylase; experiment: Inhibition of CYP51 in Candida albicans ATCC SC5314 assessed as ergosterol level at 8 ug/ml incubated for 16 hrs by GC/MS analysis (reference value: 100%); set-up: scale not given: the % may be the effect or the level left; settings: candida albicans sc5314, 16 h
[22] = tested on: Candida albicans; experiment: Antifungal activity against fluconazole-resistant Candida albicans Strain 17# assessed as inhibition of visible microbial growth by NCCLS protocol based method; format: functional
How it was run: (§2)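 Broth dilution MIC against clinical fluconazole-resistant C. albicans isolates from AIDS patients. Compounds dissolved in DMSO and serially diluted into growth medium. MIC was taken as the lowest concentration that inhibits visible fungal growth. Fluconazole and itraconazole served as positive controls.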

[23] = biological target: T1, Lanosterol 14-alpha demethylase; experiment: Inhibition of CYP51 in Candida albicans ATCC SC5314 assessed as lanosterol level at 0.13 ug/ml incubated for 16 hrs by GC/MS analysis (reference value: 0%); set-up: scale not given: the % may be the effect or the level left; settings: candida albicans sc5314, 16 h
[24] = biological target: T1, Lanosterol 14-alpha demethylase; experiment: Inhibition of CYP51 in Candida albicans ATCC SC5314 assessed as ergosterol level at 0.5 ug/ml incubated for 16 hrs by GC/MS analysis (reference value: 100%); set-up: scale not given: the % may be the effect or the level left; settings: candida albicans sc5314, 16 h
[25] = tested on: Candida albicans; experiment: Antifungal activity against fluconazole-resistant Candida albicans Strain CaR assessed as inhibition of visible microbial growth by NCCLS protocol based method; format: functional; how it was run: as §2
[26] = Cytotoxicity in human A549 cells assessed as reduction in cell viability at 2 uM/L incubated for 24 hrs by MTT assay relative to control; format: cell-based; settings: read-out: INH
How it was run: (§3)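 A549 cells were seeded at 3000 cells/well and preincubated for 16 h at 37 °C, 5% CO2. Medium was then replaced with fresh medium holding compound (DMSO stock diluted to final 0.08, 0.4, 2.0, 10 or 50 μM/L). Exposure lasted 24 h at 37 °C, 5% CO2, followed by MTT for 4 h and absorbance at 490 nm. Results are given as % inhibition.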

[27] = Cytotoxicity in human A549 cells assessed as reduction in cell viability at 0.40 uM/L incubated for 24 hrs by MTT assay relative to control; format: cell-based; settings: read-out: INH; how it was run: as §3
[28] = Stability in human plasma assessed as parent compound remaining at 100 uM after 120 mins LC/MS/MS analysis relative to control; format: ADME, cell-free; settings: read-out: Stability
How it was run: (§4)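 Thawed human plasma was cleared at 4000 rpm and spiked from a 100 μM dosing solution to a final 2 μM, in duplicate, at 37 °C. Propantheline served as positive control. Sampling at 0, 10, 30, 60 and 120 min into ACN/MeOH stop solution with tolbutamide and labetalol internal standards. After centrifugation, supernatant was diluted with water and run by LC/MS/MS. % remaining was taken from the analyte/IS peak-area ratio, with no standard curve.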

[29] = Cytotoxicity in human A549 cells assessed as reduction in cell viability at 50 uM/L incubated for 24 hrs by MTT assay relative to control; format: cell-based; settings: read-out: INH; how it was run: as §3
[30] = Cytotoxicity in human A549 cells assessed as reduction in cell viability at 0.08 uM/L incubated for 24 hrs by MTT assay relative to control; format: cell-based; settings: read-out: INH; how it was run: as §3
[31] = Cytotoxicity in human A549 cells assessed as reduction in cell viability at 10 uM/L incubated for 24 hrs by MTT assay relative to control; format: cell-based; settings: read-out: INH; how it was run: as §3
[32] = Stability in human plasma assessed as parent compound remaining at 100 uM after 60 mins LC/MS/MS analysis relative to control; format: ADME, cell-free; settings: read-out: Stability; how it was run: as §4

T1 sequence (P10613 whole entry): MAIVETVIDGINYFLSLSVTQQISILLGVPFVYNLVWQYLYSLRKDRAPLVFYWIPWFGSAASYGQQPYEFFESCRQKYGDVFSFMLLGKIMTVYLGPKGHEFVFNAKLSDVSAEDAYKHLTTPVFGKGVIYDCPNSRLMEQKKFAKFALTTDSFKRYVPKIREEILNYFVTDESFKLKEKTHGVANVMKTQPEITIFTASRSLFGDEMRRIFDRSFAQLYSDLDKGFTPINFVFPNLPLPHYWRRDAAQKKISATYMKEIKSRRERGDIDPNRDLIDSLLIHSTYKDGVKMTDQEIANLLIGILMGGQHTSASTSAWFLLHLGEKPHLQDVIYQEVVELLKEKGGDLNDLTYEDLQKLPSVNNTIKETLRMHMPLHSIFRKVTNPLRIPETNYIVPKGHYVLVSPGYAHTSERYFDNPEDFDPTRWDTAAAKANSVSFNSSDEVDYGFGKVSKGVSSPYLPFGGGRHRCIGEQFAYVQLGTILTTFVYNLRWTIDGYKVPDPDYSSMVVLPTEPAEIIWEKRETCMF

SMILES: CC(C)OC(=O)C(Cn1ccnc1)NC(=O)c1ccc(-c2ccccc2)cc1 (stereo not given)
- MIC [1]: 0.03 µg/mL (≈ 0.0795 µM)
- MIC [2]: < 0.06 µg/mL
- MIC [3]: > 64 µg/mL
- MIC [4]: 0.25 µg/mL
- MIC [5]: 2 µg/mL
- MIC [6]: < 0.03 µg/mL

SMILES: OC(Cn1cncn1)(Cn1cncn1)c1ccc(F)cc1F [FLUCONAZOLE]
- Activity [7]: 17.7%
- MIC [2]: 1 µg/mL
- Activity [8]: 0%
- Activity [9]: 9.9%
- Activity [10]: 39.9%
- Activity [11]: 0%
- Activity [12]: 28%
- Activity [13]: 17.2%
- Activity [14]: 37.1%
- Activity [15]: 0%
- Activity [16]: Dose-dependent effect
- Activity [17]: 97.7%
- MIC [3]: > 64 µg/mL
- Activity [18]: 22.9%
- Activity [19]: 37.2%
- Activity [20]: 0%
- Activity [21]: 0%
- MIC [22]: > 64 µg/mL
- Activity [23]: 2.3%
- MIC [4]: 1 µg/mL
- Activity [24]: 90.1%
- MIC [5]: 4 µg/mL
- MIC [6]: 0.5 µg/mL
- MIC [25]: > 64 µg/mL

SMILES: CC[C@H](C)[C@@H](Cn1ccnc1)NC(=O)c1ccc(-c2ccccc2F)cc1F
- cytotoxicity at 24 h, 2 µM [26]: 7.3%
- Activity [7]: 23.8%
- MIC [2]: < 0.03 µg/mL
- Activity [8]: 0%
- Activity [9]: 21%
- Activity [10]: 44.9%
- Activity [11]: 0%
- cytotoxicity at 24 h, 0.4 µM [27]: 6.6%
- Activity [12]: 20%
- remaining at 2 h, 100 µM [28]: 92.6%
- Activity [13]: 6.5%
- Activity [14]: 49.7%
- Activity [15]: 30.8%
- Activity [17]: 98%
- MIC [3]: 2 µg/mL
- Activity [18]: 23.8%
- cytotoxicity at 24 h, 50 µM [29]: 13.9%
- Activity [19]: 31.3%
- Activity [20]: 12.2%
- Activity [21]: 0%
- MIC [22]: 2 µg/mL
- Activity [23]: 2%
- MIC [4]: 0.06 µg/mL
- cytotoxicity at 24 h, 0.08 µM [30]: 5.4%
- Activity [24]: 36%
- MIC [5]: 1 µg/mL
- MIC [6]: < 0.03 µg/mL
- cytotoxicity at 24 h, 10 µM [31]: 8.3%
- remaining at 1 h, 100 µM [32]: 114%
- MIC [25]: 8 µg/mL
